Source: ChEMBL document CHEMBL5653629, “Novel Class of Potent and Cellularly Active Inhibitors Devalidates MTH1 as Broad-Spectrum Cancer Target” (ACS Chem Biol, 2017)
≈ marks a conversion by molar mass, not a printed value. Values belong to the molecule of their own block, whether it stands above or below them. Calls of active or inactive are those of the source. The rule behind the calls is not given here.

Legend:
[1] = Toxicity in NMRI nude mouse assessed as drug tolerability at 25 to 250 mg/kg, po qd for 7 days; assay type: organism-based; conditions: in vivo, 168 h, dose 25-250 mg/kg, time 7 day
In short: (§1)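 Female NMRI nude mice received oral doses in PEG/water (80:20), escalated step-wise from 25 to 250 mg/kg over 7 days. Body weight, overt toxicity and mortality were monitored, and observation was extended a further 7 days to catch latent toxicity.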

NCI-H460 [2] = assay: Antitumor activity against human NCI-H460 cells xenografted in NMRI nude mouse assessed as reduction in tumor volume at 100 mg/kg, po measured for 10 days; conditions: time 10.0 day
[3] = Metabolic stability in Han Wistar rat hepatocytes using well-stirred liver model assessed as clearance at 1 uM measured for 2 to 90 mins by LC-MS/MS analysis; assay type: ADME, cell-based, Hepatocyte; conditions: time 2-90 min
MCF7 [4] = assay: Inhibition of colony formation of human MCF7 cells at 0.1 to 10 uM measured after 15 days by soft agar assay; assay type: functional, cell-based; conditions: dose 0.1-10 µM, time 15.0 day
[5] = Protein binding in mouse plasma assessed as free fraction; assay type: ADME, cell-free
HeLa [6] = assay: Upregulation of OGG1 protein level in human HeLa cells at 1 uM by Western blot analysis; assay type: functional, cell-based
In short: (§2)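 HeLa cells were treated and probed by Western blot for MTH2, OGG1, MUTYH and MTH1. HSP90 served as loading control.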

CT26 [7] = assay: Antitumor activity against mouse CT26 cells xenografted in NMRI nude mouse assessed as reduction in tumor volume at 100 mg/kg, po measured for 12 days; assay type: functional, organism-based; conditions: time 12.0 day
[8] = Apparent permeability across apical to basolateral side in human Caco-2 cells at 2 uM incubated for 2 hrs by LC/MS/MS analysis; assay type: ADME, cell-based
HeLa [9] = assay: Upregulation of MUTYH protein level in human HeLa cells at 1 uM by Western blot analysis; assay type: functional, cell-based; in short: as §2
[10] = Cytotoxicity against HMEC cells assessed as cell growth inhibition incubated for 144 hrs by alamarblue staining based assay; assay type: toxicity; conditions: human
HeLa [11] = assay: Upregulation of OGG1 mRNA level in human HeLa cells at 1 uM incubated for 6 days by qPCR analysis; assay type: functional, cell-based; conditions: time 6.0 day
NCI-H460 [12] = assay: Antitumor activity against human NCI-H460 cells xenografted in NMRI nude mouse assessed as reduction in tumor weight at 100 mg/kg, po measured for 10 days; conditions: time 10.0 day
[13] = Aqueous solubility of compound in pH 6.5; assay type: physicochemical; conditions: buffer
CT26 [14] = assay: Additive antitumor activity against mouse CT26 cells xenografted in NMRI nude mouse assessed as reduction in tumor growth at 100 mg/kg, po along with radiation treatment measured for 12 days; assay type: functional, organism-based; conditions: time 12.0 day
[15] = Metabolic stability in human liver microsomes assessed as clearance at 1 uM measured for 2 to 60 mins by LC-MS/MS analysis; assay type: ADME, Microsome; conditions: time 2-60 min
CT26 [16] = assay: Antitumor activity against mouse CT26 cells xenografted in NMRI nude mouse assessed as reduction in tumor weight at 100 mg/kg, po measured for 12 days; assay type: functional, organism-based; conditions: time 12.0 day
NCI-H358 [17] = assay: Induction of DNA double strand breaks in human NCI-H358 cells assessed as increase in gamma-H2AX expression at 12.4 uM incubated for 72 hrs by high content analysis; assay type: functional, cell-based
In short: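 NCI-H358 cells were immunostained for γH2AX and DNA and analysed by high content imaging. The highest concentration tested was 12.4 µM, and EC50 was taken for DSB induction.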

[18] = Toxicity in NMRI nude mouse assessed as body weight loss upto 250 mg/kg, po qd for 7 days; assay type: organism-based; conditions: in vivo, 168 h, time 7 day; in short: as §1
[19] = Metabolic stability in human liver microsomes assessed as maximum bioavailability at 1 uM measured for 2 to 60 mins by LC-MS/MS analysis; assay type: ADME, Microsome; conditions: time 2-60 min, read-out: Fmax
HeLa [20] = assay: Upregulation of MUTYH mRNA level in human HeLa cells at 1 uM incubated for 6 days by qPCR analysis; assay type: functional, cell-based; conditions: time 6.0 day
U2OS [21] = assay: Effect on nuclear 8-oxo-dG level in human U2OS cells at 10 to 30 uM incubated for 72 hrs by high content analysis; assay type: functional, cell-based; conditions: dose 10-30 µM
In short: (§3)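 U2OS cells were immunostained for 8-oxo-dG and DNA, then imaged by high content analysis. Average nuclear 8-oxo-dG intensity and average nuclear count were measured together.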

[22] = Distribution coefficient, logD of compound at pH 7.5 by HPLC analysis; assay type: physicochemical; conditions: octanol/water
U2OS [23] = assay: Effect on nuclear 8-oxo-dG level in human U2OS cells at 10 to 30 uM incubated for 72 hrs in presence of LCS1 by high content analysis; assay type: functional, cell-based; conditions: dose 10-30 µM
[24] = Metabolic stability in Han Wistar rat hepatocytes using well-stirred liver model assessed as maximum bioavailability at 1 uM measured for 2 to 90 mins by LC-MS/MS analysis; assay type: ADME, Hepatocyte; conditions: time 2-90 min, route po, read-out: Fmax
U2OS [25] = assay: Upregulation of nuclear 8-oxo-dG level in human U2OS cells at 1 to 2 uM incubated for 72 hrs by high content analysis; assay type: functional, cell-based; conditions: dose 1-2 µM; in short: as §3
U2OS [26] = assay: Cytotoxicity against human U2OS cells assessed as reduction in cell viability by measuring nuclei count at 30 uM incubated for 72 hrs by high content analysis; assay type: functional, cell-based; in short: as §3
NCI-H460 [27] = assay: cells; conditions: Homo sapiens, NCI-H460, 144 h
NCI-H358 [28] = assay: cells; conditions: Homo sapiens, NCI-H358, 144 h
MDA-MB-231 = assay: cells; conditions: Homo sapiens, MDA-MB-231, 144 h
MCF7 [29] = assay: cells; conditions: Homo sapiens, MCF7, 144 h
SW480 = assay: cells; conditions: Homo sapiens, SW480, 144 h
HeLa [30] = assay: cells; conditions: Homo sapiens, 144 h
A549 = assay: cells; conditions: Homo sapiens, A549, 144 h
NCI-H358 [31] = assay: Induction of DNA double strand breaks in human NCI-H358 cells assessed as increase in gamma-H2AX expression at 0.005 to 12 micromol/L incubated for 72 hrs by high content analysis; conditions: NCI-H358, 72 h
U2OS [32] = assay: cells; conditions: Homo sapiens, 144 h
U2OS [33] = assay: Upregulation of nuclear 8-oxo-dG level in human U2OS cells at 100 to 300 nM incubated for 72 hrs by high content analysis; assay type: functional, cell-based; conditions: dose 100-300 nM; in short: as §3
U2OS [34] = assay: Upregulation of nuclear 8-oxo-dG level in human U2OS cells at 2 to 10 uM incubated for 72 hrs by high content analysis; assay type: functional, cell-based; conditions: dose 2-10 µM; in short: as §3

CLhep predicted at 1 µM [3]: 9 mL/min/kg
fraction unbound [5]: 0.48
Papp A→B at 2 h, 2 µM [8]: 14.8 ×10⁻⁶ cm/s
solubility [13]: 288 µg/mL (≈ 999 µM)
CLH [15]: 4.83 mL/min/kg
Fh at 1 µM [19]: 78%
logD [22]: 1.6
Fh at 1 µM [24]: 87%
SMILES: CCNC(=O)c1cc2c(N3CCOC[C@@H]3C)ccnc2[nH]1
Activity [1]: Non-Toxic
Activity (NCI-H460 [2]): inactive
inhibition (MCF7 [4]): inactive
Activity (HeLa [6]): inactive
Activity (CT26 [7]): inactive
Activity (HeLa [9]): inactive
GI50 at 144 h [10]: > 30 µM
Activity (HeLa [11]): inactive
Activity (NCI-H460 [12]): inactive
Activity (CT26 [14]): inactive
Activity (CT26 [16]): inactive
Activity (NCI-H358 [17]): inactive
Activity [18]: < 10%
Activity (HeLa [20]): inactive
Activity (U2OS [21]): inactive
Activity (U2OS [23]): inactive

SMILES: CC(C)(C)c1cnc(CSc2cnc(NC(=O)C3CCNCC3)s2)o1
Activity (U2OS [25]): Active

SMILES: Cc1cccc(-n2ncc(Cl)c(Cl)c2=O)c1
Activity (U2OS [26]): Active

SMILES: Nc1nc(NC2CC2)cc(-c2cccc(Cl)c2Cl)n1
GI50 (NCI-H460 [27]): 7.1 µM
Activity (U2OS [26]): Active
GI50 (NCI-H358 [28]): 4.9 µM
CLhep predicted at 1 µM [3]: 32 mL/min/kg
fraction unbound [5]: 0.04
GI50 (MDA-MB-231): 6.3 µM
Activity (HeLa [6]): inactive
GI50 (MCF7 [29]): 3.5 µM
Papp A→B at 2 h, 2 µM [8]: 30.7 ×10⁻⁶ cm/s
Activity (HeLa [9]): inactive
GI50 at 144 h [10]: 3.2 µM
Activity (HeLa [11]): inactive
solubility [13]: 38 µg/mL (≈ 129 µM)
GI50 (SW480): 5.3 µM
GI50 (HeLa [30]): 4.2 µM
CLH [15]: 10.7 mL/min/kg
GI50 (A549): 4 µM
EC50 (NCI-H358 [31]): 3.11 µM
GI50 (U2OS [32]): 2.6 µM
Fh at 1 µM [19]: 51%
Activity (HeLa [20]): inactive
logD [22]: 2.5
Fh at 1 µM [24]: 54%

SMILES: CC[C@@H]1C(=O)N(C)c2cnc(Nc3ccc(C(=O)N[C@H]4CC[C@H](N5CCN(CC6CC6)CC5)CC4)cc3OC)nc2N1C(C)C
Activity (U2OS [33]): Active

SMILES: Cc1cc(Nc2cc(N3CCN(C)CC3)nc(Sc3ccc(NC(=O)C4CC4)cc3)n2)n[nH]1
Activity (U2OS [34]): Active
